Assay results taken from ChEMBL document CHEMBL4261634, “Design and optimization of 2,3-dihydrobenzo[b][1,4]dioxine propanoic acids as novel GPR40 agonists with improved pharmacokinetic and safety profiles” (Bioorg Med Chem, 2018).
Active and inactive are the calls of the source. The calls are words filed in the database; no cut-off is given here.

Experiments:
[1] = system: Rattus norvegicus; experiment: Subacute toxicity in Sprague-Dawley rat assessed as effect on food intake at 50 to 100 mg/kg, po administered once daily for 2 weeks; assay type: organism-based; settings: in vivo, 336 h
In short: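 SD rats dosed orally once daily for two weeks at 50 mg/kg and 100 mg/kg. Subacute toxicity was assessed over the dosing period from survival rate, behaviour, food intake and organ coefficients.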

[2] = MRT in Sprague-Dawley rat at 1 mg/kg, iv by LC-ESI-MS analysis; assay type: ADME, organism-based; settings: in vivo
In short: (§1)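 SD rats dosed orally (3 or 10 mg/kg) or by intravenous injection (1 mg/kg). Plasma PK parameters derived per route: Cmax, AUC0-t, Tmax, t1/2 and F after oral dosing; CL, AUC0-t, MRT, t1/2 and Vdss after iv dosing. Mean ± SD from three independent experiments (n = 3).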

[3] = biological target: T1, Free fatty acid receptor 4 (Homo sapiens) (UniProt Q5NUL3); experiment: Agonist activity at GPR120 (unknown origin) up to 100 uM; assay type: functional
T1 sequence (whole entry): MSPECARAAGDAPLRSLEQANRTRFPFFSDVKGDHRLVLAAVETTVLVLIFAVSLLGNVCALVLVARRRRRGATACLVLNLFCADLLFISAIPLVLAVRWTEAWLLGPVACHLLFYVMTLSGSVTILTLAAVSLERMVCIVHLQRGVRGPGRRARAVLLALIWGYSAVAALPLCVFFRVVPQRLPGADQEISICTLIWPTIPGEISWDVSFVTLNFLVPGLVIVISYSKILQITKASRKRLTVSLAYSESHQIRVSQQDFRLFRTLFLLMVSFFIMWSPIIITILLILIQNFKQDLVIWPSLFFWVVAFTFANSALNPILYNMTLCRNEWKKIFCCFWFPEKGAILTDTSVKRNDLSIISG

[4] = biological target: Cytochrome P450 2D6 (Homo sapiens, UniProt P10635); experiment: Inhibition of CYP2D6 (unknown origin); assay type: ADME
Chain of Cytochrome P450 2D6 (P10635 whole entry): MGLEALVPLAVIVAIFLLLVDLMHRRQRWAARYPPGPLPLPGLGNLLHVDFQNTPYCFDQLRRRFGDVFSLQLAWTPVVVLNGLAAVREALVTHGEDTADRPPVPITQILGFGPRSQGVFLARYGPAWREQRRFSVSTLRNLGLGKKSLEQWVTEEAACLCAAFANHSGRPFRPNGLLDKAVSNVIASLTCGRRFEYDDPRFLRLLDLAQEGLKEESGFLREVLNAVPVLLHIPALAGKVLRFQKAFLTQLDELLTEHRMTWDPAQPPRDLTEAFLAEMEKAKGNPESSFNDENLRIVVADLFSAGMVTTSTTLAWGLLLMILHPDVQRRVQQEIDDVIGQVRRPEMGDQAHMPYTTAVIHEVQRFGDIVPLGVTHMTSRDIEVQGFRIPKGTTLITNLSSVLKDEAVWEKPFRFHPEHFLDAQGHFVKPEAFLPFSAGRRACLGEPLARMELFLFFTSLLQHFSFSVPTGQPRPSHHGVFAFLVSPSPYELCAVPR

[5] = Tmax in Sprague-Dawley rat at 3 mg/kg, po by LC-ESI-MS analysis; assay type: ADME, organism-based; settings: in vivo; in short: as §1
[6] = Oral bioavailability in Sprague-Dawley rat at 3 mg/kg by LC-ESI-MS analysis; assay type: ADME, organism-based; settings: in vivo; in short: as §1
[7] = Cmax in Sprague-Dawley rat at 10 mg/kg, po by LC-ESI-MS analysis; assay type: ADME, organism-based; design: dose 10 mg/kg, route oral; settings: in vivo; in short: as §1
[8] = system: Rattus norvegicus; experiment: Antidiabetic activity in Sprague-Dawley rat assessed as reduction in blood glucose AUC (0 to 120 mins) at 10 to 20 mg/kg, po administered 60 mins prior to glucose challenge by OGTT; assay type: functional, organism-based
In short: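 OGTT in SD rats: compound given orally 60 min before a 3.0 g/kg glucose challenge. Blood glucose followed over time, and AUC0-60min or AUC0-120min calculated versus vehicle group. Mean ± SD, n = 8.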

[9] = Elimination half life in Sprague-Dawley rat at 10 mg/kg, po by LC-ESI-MS analysis; assay type: ADME, organism-based; settings: in vivo, read-out: beta t1/2 (converted); in short: as §1
[10] = biological target: T2, Solute carrier organic anion transporter family member 1B1 (Homo sapiens, UniProt Q9Y6L6); experiment: Inhibition of human […]
T2 sequence (Q9Y6L6 whole entry): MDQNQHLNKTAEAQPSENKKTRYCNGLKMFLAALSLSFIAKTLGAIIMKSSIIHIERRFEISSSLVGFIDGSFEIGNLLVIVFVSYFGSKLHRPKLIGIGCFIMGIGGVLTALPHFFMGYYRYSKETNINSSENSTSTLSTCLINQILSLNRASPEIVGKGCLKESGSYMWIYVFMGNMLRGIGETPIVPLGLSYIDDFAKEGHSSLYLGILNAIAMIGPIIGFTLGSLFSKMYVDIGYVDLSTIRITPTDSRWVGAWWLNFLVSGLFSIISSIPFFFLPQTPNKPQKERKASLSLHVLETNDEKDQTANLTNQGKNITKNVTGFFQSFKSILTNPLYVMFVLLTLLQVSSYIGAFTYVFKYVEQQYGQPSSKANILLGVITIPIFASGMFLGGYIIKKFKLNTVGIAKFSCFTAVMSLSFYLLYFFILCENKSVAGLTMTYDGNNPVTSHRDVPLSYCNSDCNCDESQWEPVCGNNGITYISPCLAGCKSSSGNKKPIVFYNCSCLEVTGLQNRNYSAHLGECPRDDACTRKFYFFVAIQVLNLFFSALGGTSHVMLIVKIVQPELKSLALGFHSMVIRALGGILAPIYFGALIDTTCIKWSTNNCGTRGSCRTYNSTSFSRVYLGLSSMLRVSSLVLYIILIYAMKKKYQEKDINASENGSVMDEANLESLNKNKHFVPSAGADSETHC

[11] = Elimination half life in Sprague-Dawley rat at 1 mg/kg, iv by LC-ESI-MS analysis; assay type: ADME, organism-based; settings: in vivo, read-out: beta t1/2 (converted); in short: as §1
[12] = system: Hepatocyte; experiment: Toxicity in sandwich-cultured Sprague-Dawley rat hepatocytes assessed as inhibition of hepatobiliary transport by measuring biliary excretion index at 5 to 40 uM after 15 mins in presence of d8-TCA by LC-MS/MS analysis; assay type: cell-based; settings: 0.25 h
In short: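 Sandwich-cultured rat hepatocytes incubated with compound and d8-TCA in standard (Ca2+-containing) or Ca2+-free buffer. Cellular d8-TCA measured, and the biliary excretion index calculated as the fraction of accumulated bile acid excreted into bile. Mean of three independent experiments.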

[13] = biological target: T3, Free fatty acid receptor 3 (Homo sapiens) (UniProt O14843); experiment: Agonist activity at GPR41 (unknown origin) up to 100 uM; assay type: functional
T3 sequence (whole entry): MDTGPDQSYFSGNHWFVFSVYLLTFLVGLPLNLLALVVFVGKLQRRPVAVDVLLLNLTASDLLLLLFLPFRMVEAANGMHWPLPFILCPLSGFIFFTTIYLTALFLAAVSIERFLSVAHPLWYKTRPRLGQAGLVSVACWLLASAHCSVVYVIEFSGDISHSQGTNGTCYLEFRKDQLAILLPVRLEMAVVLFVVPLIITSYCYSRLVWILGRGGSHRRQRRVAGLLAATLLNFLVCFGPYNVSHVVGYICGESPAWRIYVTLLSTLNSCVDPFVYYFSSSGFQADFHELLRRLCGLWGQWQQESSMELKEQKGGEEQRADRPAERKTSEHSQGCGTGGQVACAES

[14] = biological target: T4, Glucose-dependent insulinotropic receptor (Homo sapiens, UniProt Q8TDV5); experiment: Agonist activity at GPR119 (unknown origin); assay type: functional
T4 sequence (Q8TDV5 whole entry): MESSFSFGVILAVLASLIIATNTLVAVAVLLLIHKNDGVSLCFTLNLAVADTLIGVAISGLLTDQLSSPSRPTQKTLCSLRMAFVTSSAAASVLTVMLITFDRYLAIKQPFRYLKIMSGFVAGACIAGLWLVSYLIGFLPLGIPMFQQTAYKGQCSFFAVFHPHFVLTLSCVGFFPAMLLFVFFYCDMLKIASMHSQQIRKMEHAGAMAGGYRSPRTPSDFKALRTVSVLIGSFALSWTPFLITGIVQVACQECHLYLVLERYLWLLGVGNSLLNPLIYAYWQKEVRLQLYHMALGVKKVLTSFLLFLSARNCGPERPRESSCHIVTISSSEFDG

[15] = biological target: Free fatty acid receptor 1 (Homo sapiens, UniProt O14842); experiment: Agonist activity at GPR40 (unknown origin); assay type: functional
Chain of Free fatty acid receptor 1 (O14842 whole entry): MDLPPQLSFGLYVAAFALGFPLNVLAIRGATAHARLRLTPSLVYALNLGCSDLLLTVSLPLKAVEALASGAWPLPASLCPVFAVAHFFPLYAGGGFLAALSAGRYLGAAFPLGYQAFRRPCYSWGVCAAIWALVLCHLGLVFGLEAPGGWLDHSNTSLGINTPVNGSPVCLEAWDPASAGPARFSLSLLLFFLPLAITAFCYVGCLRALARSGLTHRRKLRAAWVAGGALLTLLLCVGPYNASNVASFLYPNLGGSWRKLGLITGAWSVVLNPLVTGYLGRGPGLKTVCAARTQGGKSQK
In short: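 Human GPR40 activity read by calcium mobilization to give EC50. Emax expressed relative to linoleic acid as 100%. Mean ± SD, n = 3.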

CC#C[C@@H](CC(=O)O)c1ccc(OC[C@H]2COc3ccc(Cl)cc3O2)cc1
Activity [1]: Non-Toxic | MRT [2]: 17.9 h | Activity [3]: inactive | IC50 [4]: > 100 µM | Tmax [5]: 3 h | bioavailability [6]: 65.5% | Cmax [7]: 47800 ng/mL | Activity [8]: Active | half-life [9]: 25.7 h | IC50 [10]: > 100 µM | half-life [11]: 13.2 h | Activity [12]: Non-Toxic | Activity [13]: inactive | EC50 [14]: > 100 µM | EC50 [15]: 0.046 µM
